Experimental data: ChEMBL document CHEMBL4346684, “Synthesis and structure-bactericidal activity relationships of non-ketolides: 9-Oxime clarithromycin 11,12-cyclic carbonate featured with three-to eight-atom-length spacers at 3-OH” (Eur J Med Chem, 2019)
pIC50: −log10 of the molar value. Converted amounts (≈) assume the structure as drawn. The source made the active and inactive calls. No cut-off for these calls is given here.

How the values were obtained:
[1] = tested on: Staphylococcus aureus; assay: Antimicrobial activity against inducibly erythromycin-resistant and methicillin resistant Staphylococcus aureus PU32 expressing i-ermA incubated in CAMHB medium for 20 hrs by two-fold microbroth dilution method; type: functional; details: PU32, 20 h
Method in brief: (§1)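 Purified fresh Staphylococcus isolate at about 5×10^5 CFU/ml final in CAMHB, 35 °C for 20 h. Each run included ATCC strains and reference antibiotics as QC, plus an antibiotic-free growth control.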

[2] = tested on: Staphylococcus aureus; assay: Bactericidal activity against inducibly erythromycin-resistant and methicillin resistant Staphylococcus aureus PU32 expressing i-ermA assessed as reduction in colony formation incubated in CAMHB medium for 20 hrs followed by 24 hrs subculturing in the medium without test compound; type: functional
[3] = tested on: Streptococcus pneumoniae; assay: Antimicrobial activity against mef-encoded erythromycin resistant Streptococcus pneumoniae PU09 incubated in CAMHB medium for 20 to 24 hrs by two-fold microbroth dilution method; type: functional
[4] = tested on: Streptococcus pyogenes; assay: Bactericidal activity against inducibly erythromycin resistant Streptococcus pyogenes 01-968 expressing i-ermA at 1 to 16XMIC incubated for 12 hrs by broth dilution method; type: functional, organism-based
Method in brief: (§2)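 Samples were taken at 1, 2, 4, 6, 8, 12 and 24 h, diluted and subcultured at 35 °C for 20–24 h. Colonies were counted and log CFU plotted against time; detection limit 300 CFU/mL.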

[5] = tested on: Rattus norvegicus; assay: Ratio of telithromycin clearance to compound clearance in Sprague-Dawley rat at 20 mg/kg, po administered as single dose measured for 0.25 to 24 hrs by LC-MS/MS analysis; type: ADME, organism-based; details: in vivo
[6] = tested on: Streptococcus pyogenes; assay: Ratio of MBC to MIC for inducibly erythromycin resistant Streptococcus pyogenes 01-968 expressing i-ermA; type: functional
[7] = Half life in Sprague-Dawley rat at 20 mg/kg, po administered as single dose measured for 0.25 to 24 hrs by LC-MS/MS analysis; type: ADME, organism-based; details: in vivo
Method in brief: (§3)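 Male SD rats (2-3 per compound) given a single oral 20 mg/kg dose in saline with 1% DMF/20% hydroxypropyl-β-cyclodextrin (w/v). Blood drawn at 0.25, 0.5, 1, 2, 4, 6, 8 and 24 h, centrifuged 2500 g, 5 min, 4 °C; drug quantified by LC-MS/MS. Noncompartmental parameters calculated (AUC0-t, AUCinf, CL, t1/2, MRT, Cmax, Tmax); mean ± s.d.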

[8] = tested on: Streptococcus pneumoniae; assay: Bactericidal activity against erythromycin-susceptible Streptococcus pneumoniae ATCC 49619 assessed as log reduction in bacterial CFU at 1XMIC incubated for 1 to 24 hrs by broth dilution method; type: functional
Method in brief: (§4)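 Samples taken at 1, 2, 4, 6, 8, 12, 24 h, diluted and plated, colonies counted after 20-24 h at 35 °C; log CFU plotted against time. Detection limit 300 CFU/mL.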

[9] = tested on: Haemophilus influenzae; assay: Bactericidal activity against azithromycin-susceptible Haemophilus influenzae ATCC 49247 assessed as reduction in colony formation incubated in HTM broth medium for 20 to 24 hrs followed by 24 hrs subculturing in the medium without test compound; type: functional
[10] = tested on: Streptococcus pneumoniae; assay: Ratio of clarithromycin MBC to compound MBC for mef-encoded erythromycin resistant Streptococcus pneumoniae PU09; type: functional
[11] = tested on: Streptococcus pyogenes; assay: Ratio of clarithromycin MBC to compound MBC for inducibly erythromycin resistant Streptococcus pyogenes 01-968 expressing i-ermA; type: functional
[12] = Tmax in Sprague-Dawley rat at 20 mg/kg, po administered as single dose measured for 0.25 to 24 hrs by LC-MS/MS analysis; type: ADME, organism-based; details: in vivo; method in brief: as §3
[13] = MRT in Sprague-Dawley rat at 20 mg/kg, po administered as single dose measured for 0.25 to 24 hrs by LC-MS/MS analysis; type: ADME, organism-based; details: in vivo; method in brief: as §3
[14] = tested on: Staphylococcus aureus; assay: Ratio of MBC to MIC for inducibly erythromycin-resistant and methicillin resistant Staphylococcus aureus PU32 expressing i-ermA; type: functional
[15] = tested on: Rattus norvegicus; assay: Ratio of telithromycin half life to compound half life in Sprague-Dawley rat at 20 mg/kg, po administered as single dose measured for 0.25 to 24 hrs by LC-MS/MS analysis; type: ADME, organism-based; details: in vivo
[16] = Clearance in Sprague-Dawley rat at 20 mg/kg, po administered as single dose measured for 0.25 to 24 hrs by LC-MS/MS analysis; type: ADME, organism-based; details: in vivo; method in brief: as §3
[17] = tested on: Staphylococcus aureus; assay: Antimicrobial activity against constitutively erythromycin resistant and methicillin resistant Staphylococcus aureus PU20 expressing c-ermC incubated in CAMHB medium for 20 hrs by two-fold microbroth dilution method; type: functional; details: PU20, 20 h; method in brief: as §1
[18] = tested on: Rattus norvegicus; assay: Ratio of telithromycin Tmax to compound Tmax in Sprague-Dawley rat at 20 mg/kg, po administered as single dose measured for 0.25 to 24 hrs by LC-MS/MS analysis; type: ADME, organism-based; details: in vivo
[19] = AUC (0 to t) in Sprague-Dawley rat at 20 mg/kg, po administered as single dose measured for 0.25 to 24 hrs by LC-MS/MS analysis; type: ADME, organism-based; design: time 0.25-24 hr, dose 20 mg/kg, route oral; details: in vivo; method in brief: as §3
[20] = tested on: Streptococcus pneumoniae; assay: Antimicrobial activity against erythromycin-susceptible Streptococcus pneumoniae ATCC 49619 incubated in CAMHB medium for 20 to 24 hrs by two-fold microbroth dilution method; type: functional
[21] = molecular target: Cytochrome P450 3A4 (Homo sapiens, UniProt P08684); assay: Inhibition of CYP3A4 in human liver microsomes using midazolam as substrate incubated for 10 mins after substrate addition by HPLC analysis; type: ADME
Method in brief: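 Human liver microsome CYP3A4 (0.03 mg/mL final), midazolam 5.00 μM final, 0.1 M potassium phosphate pH 7.4 with MgCl2, preincubated 37 °C 5 min. Test compound 0-25.00 μM (ketoconazole 0-0.25 μM as reference) and NADPH 1.5 mM final added; 10 min at 37 °C. Metabolite/internal-standard peak-area ratio measured by UPLC-MS/MS; IC50 fitted.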

[22] = tested on: Staphylococcus aureus; assay: Ratio of clarithromycin MBC to compound MBC for inducibly erythromycin-resistant and methicillin resistant Staphylococcus aureus PU32 expressing i-ermA; type: functional
[23] = Ratio of telithromycin MRT to compound MRT in Sprague-Dawley rat at 20 mg/kg, po administered as single dose measured for 0.25 to 24 hrs by LC-MS/MS analysis; type: ADME, organism-based; details: in vivo
[24] = tested on: Streptococcus pneumoniae; assay: Ratio of MBC to MIC for mef-encoded erythromycin resistant Streptococcus pneumoniae PU09; type: functional
[25] = tested on: Streptococcus pyogenes; assay: Antimicrobial activity against inducibly erythromycin resistant Streptococcus pyogenes 01-968 expressing i-ermA incubated in CAMHB medium for 20 to 24 hrs by two-fold microbroth dilution method; type: functional
[26] = tested on: Rattus norvegicus; assay: Ratio of telithromycin AUC to compound AUC in Sprague-Dawley rat at 20 mg/kg, po administered as single dose measured for 0.25 to 24 hrs by LC-MS/MS analysis; type: ADME, organism-based; details: in vivo
[27] = tested on: Streptococcus pneumoniae; assay: Bactericidal activity against mef-encoded erythromycin resistant Streptococcus pneumoniae PU09 at 1 to 16xMIC incubated for 1 to 24 hrs by broth dilution method; type: functional, organism-based; method in brief: as §2
[28] = tested on: Rattus norvegicus; assay: Ratio of telithromycin Cmax to compound Cmax in Sprague-Dawley rat at 20 mg/kg, po administered as single dose measured for 0.25 to 24 hrs by LC-MS/MS analysis; type: ADME, organism-based; details: in vivo
[29] = tested on: Haemophilus influenzae; assay: Antimicrobial activity against azithromycin-susceptible Haemophilus influenzae ATCC 49247 incubated in HTM broth medium for 20 to 24 hrs by two-fold microbroth dilution method; type: functional
[30] = tested on: Streptococcus pneumoniae; assay: Ratio of MBC to MIC for erythromycin-susceptible Streptococcus pneumoniae ATCC 49619; type: functional
[31] = tested on: Streptococcus pyogenes; assay: Bactericidal activity against inducibly erythromycin resistant Streptococcus pyogenes 01-968 expressing i-ermA assessed as reduction in colony formation incubated in CAMHB medium for 20 to 24 hrs followed by 24 hrs subculturing in the medium without test compound; type: functional
[32] = tested on: Streptococcus pneumoniae; assay: Bactericidal activity against erythromycin-susceptible Streptococcus pneumoniae ATCC 49619 assessed as reduction in colony formation incubated in CAMHB medium for 20 to 24 hrs followed by 24 hrs subculturing in the medium without test compound; type: functional
[33] = tested on: Streptococcus pneumoniae; assay: Bactericidal activity against mef-encoded erythromycin resistant Streptococcus pneumoniae PU09 assessed as reduction in colony formation incubated in CAMHB medium for 20 to 24 hrs followed by 24 hrs subculturing in the medium without test compound; type: functional
[34] = tested on: Haemophilus influenzae; assay: Ratio of MBC to MIC for azithromycin-susceptible Haemophilus influenzae ATCC 49247; type: functional
[35] = tested on: Streptococcus pyogenes; assay: Bactericidal activity against inducibly erythromycin resistant Streptococcus pyogenes 01-968 expressing i-ermA assessed as log reduction in bacterial CFU at 1 to 16XMIC incubated for 24 hrs by broth dilution method; type: functional; method in brief: as §2
[36] = AUCinfinity in Sprague-Dawley rat at 20 mg/kg, po administered as single dose measured for 0.25 to 24 hrs by LC-MS/MS analysis; type: ADME, organism-based; design: dose 20 mg/kg, time infinity, route oral; details: in vivo; method in brief: as §3
[37] = tested on: Streptococcus pneumoniae; assay: Bactericidal activity against erythromycin-susceptible Streptococcus pneumoniae ATCC 49619 incubated at >1XMIC incubated for 1 to 24 hrs by broth dilution method; type: functional, organism-based; method in brief: as §4
[38] = Cmax in Sprague-Dawley rat at 20 mg/kg, po administered as single dose measured for 0.25 to 24 hrs by LC-MS/MS analysis; type: ADME, organism-based; design: dose 20 mg/kg, route oral; details: in vivo; method in brief: as §3

Chain of Cytochrome P450 3A4 (P08684 whole entry): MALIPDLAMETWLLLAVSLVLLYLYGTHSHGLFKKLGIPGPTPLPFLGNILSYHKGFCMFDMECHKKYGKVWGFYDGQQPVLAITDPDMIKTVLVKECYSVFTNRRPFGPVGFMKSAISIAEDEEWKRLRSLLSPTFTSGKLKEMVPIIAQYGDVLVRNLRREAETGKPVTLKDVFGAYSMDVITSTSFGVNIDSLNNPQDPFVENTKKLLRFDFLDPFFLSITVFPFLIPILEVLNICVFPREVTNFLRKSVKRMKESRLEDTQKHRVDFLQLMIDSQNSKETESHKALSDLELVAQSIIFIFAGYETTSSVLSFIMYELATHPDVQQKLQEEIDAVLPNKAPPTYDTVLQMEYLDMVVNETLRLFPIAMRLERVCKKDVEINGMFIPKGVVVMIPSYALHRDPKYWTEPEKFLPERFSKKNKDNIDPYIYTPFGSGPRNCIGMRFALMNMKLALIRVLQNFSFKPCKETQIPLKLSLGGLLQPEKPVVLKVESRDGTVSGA

`CC[C@H]1OC(=O)[C@H](C)[C@@H](OC(=O)NCCCc2cccnc2)[C@H](C)[C@@H](O[C@@H]2O[C@H](C)C[C@H](N(C)C)[C@H]2O)[C@](C)(OC)C[C@@H](C)/C(=N\OC)[C@H](C)[C@H]2OC(=O)O[C@@]21C` showed an MIC [1] of 8 µg/mL (≈ 9.91 µM), an MBC [2] of 16 µg/mL (≈ 19.8 µM) and an MIC [3] of 0.5 µg/mL (≈ 0.62 µM). For the same molecule, the Activity [4] was “Active”, the Ratio [5] was 7 and the Ratio [6] was 8. For the same molecule, the half-life [7] was 2.94 h, the Activity [8] was 2 log10CFU and the MBC [9] was 128 µg/mL (≈ 159 µM). The Ratio [10] was 32, the Ratio [11] was 32 and the Tmax [12] was 0.833 h. The MRT [13] was 4.53 h, the Ratio [14] was 2 and the Ratio [15] was 2.4. For the same molecule, the CL/F [16] was 50.6 mL/min/kg, the MIC [17] was over 256 µg/mL and the Ratio [18] was 0.4. The AUC(0-t) [19] was 6730 ng·h/mL, the MIC [20] was 0.06 µg/mL (≈ 0.0743 µM) and the pIC50 [21] was 5.60. The Ratio [22] was 32, the Ratio [23] was 1.4 and the Ratio [24] was 1. The MIC [25] was 0.25 µg/mL (≈ 0.31 µM), the Ratio [26] was 7 and the Activity [27] was “Active”. The Ratio [28] was 5, the MIC [29] was 64 µg/mL (≈ 79.3 µM) and the Ratio [30] was 2. The MBC [31] was 2 µg/mL (≈ 2.48 µM), the MBC [32] was 0.125 µg/mL (≈ 0.155 µM) and the MBC [33] was 0.5 µg/mL (≈ 0.62 µM). The Ratio [34] was 2, the Activity [35] was “<=3 log10CFU” and the AUC(0-inf) [36] was 6760 ng·h/mL. For the same molecule, the Activity [37] was “Active” and the Cmax [38] was 1030 ng/mL.
